# High-throughput results from PubChem BioAssay.
# This is a sample that favours compounds with a hit; in the whole collection about 2.9% have one here.
# Cneo AK release = Cryptococcus neoformans cell lysis inducers, primary screen, AK release luminescence, single concentration. C. neoformans lysis, adenylate kinase release luminescence, 4 h; normalised: neutral wells 0, clomiphene wells 100. lysis activity, % at 15 µM. hit rate 0.2% among 360,000. AID 651654, 2012;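 active = mean lysis activity across replicates of at least 80%, whatever share of replicates individually reach that level; inactive = mean lysis activity below 80%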
#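 Assay system: log-phase C. neoformans yeast / Quantity: yeast cell density of 5 × 10^6 cells/mL / Medium: fresh YPD growth medium / Compound: single dose / Timing: static 4 h at 37 °C with compound, 1 h detection / Measured by: adenylate kinase release luminescence / Read-out: lysis from increased AK signal / Benchmarks: Clomiphene as positive lysis control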
# dFosB act-1 = activators of delta FosB homodimer, primary screen, biochemical, fluorescence polarization, TAMRA-CDK5 oligo, single point | purified delta FosB; percent of positive-control signal above neutral wells | activation, % at 25 µM | hit rate 0.99% among 340,000 | AID 493131, 2011;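 active = mean activation above about 17%, with every replicate also reaching it, limit read from the data, passing the limit was not always enough; inconclusive = only one of the two conditions met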
# Target sequence (P13346 whole entry, looked up): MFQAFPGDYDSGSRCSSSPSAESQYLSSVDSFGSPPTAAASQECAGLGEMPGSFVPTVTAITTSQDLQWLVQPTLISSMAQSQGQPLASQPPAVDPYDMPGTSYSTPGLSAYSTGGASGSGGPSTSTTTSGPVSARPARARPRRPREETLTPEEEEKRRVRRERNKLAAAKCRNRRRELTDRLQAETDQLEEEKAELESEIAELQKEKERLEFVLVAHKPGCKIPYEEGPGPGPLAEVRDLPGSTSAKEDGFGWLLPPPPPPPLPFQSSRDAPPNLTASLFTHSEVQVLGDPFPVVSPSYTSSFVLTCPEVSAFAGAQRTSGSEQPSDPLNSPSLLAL
# PAX8 reporter = inhibitors of PAX8-driven TPO luciferase reporter, primary screen, RMG-I cells, single concentration; SteadyGlo, 24 h; inhibition, % at 12.6 µM; hit rate 1.2% among 360,000; AID 652154, 2013;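 active = mean replicate inhibition at least 60% with every replicate also reaching 60%; inconclusive = only one of the two criteria is met; inactive = mean below 60% and not all replicates reaching 60%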;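 note: luciferase light reporting Pax8 driven TPO promoter activity; plate controls were median of neutral control wells for no effect and mitoxantrone controls for full effect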
# GSIS activator = GLuc luminescence reporter in INS-1E cells, primary screen for activators of glucose-dependent secretion of insulin; INS-1E GLuc reporter insulin secretion, 2-3 h; activation, % at 16.6 µM; hit rate 0.61% among 370,000;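 active = lowest replicate activation of at least 40%, so every replicate reaches that level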;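 note: 0% = median of neutral control wells and 100% = median of IBMX positive control wells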
# CDK5 p35 inh = inhibitors of human CDK5/p35 kinase, primary screen, biochemical, single concentration | Recombinant CDK5/p35, ADP-Glo luminescence, 60 min | inhibition, % at 10 µM | hit rate 0.01% among 330,000;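 active = highest replicate inhibition of at least 50% and at least 75% of replicates reaching 50%; inconclusive = only one of the two criteria met; inactive = both criteria failed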;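 note: plate controls were DMSO neutral control for no effect and GW8510 at 10 µM for full effect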
# Env fusion inh = inhibitors of HIV-1 Env-driven cell-cell fusion, primary screen, HeLa-JRFL effector, CEM21 target cells, luciferase. hit rate 1.1% among 360,000. inhibition, % at 12.3 µM;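 active = mean replicate inhibition score of at least 50 and every replicate individually at or above 50; inconclusive = only one of the two criteria met; inactive = mean below 50 and not all replicates reaching 50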;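 note: 0% = plate neutral controls and 100% = maraviroc near 300 nM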
# dFosB act-2 = activators of mouse delta FosB DNA binding, confirmation, biochemical, fluorescence polarization, TAMRA-CDK5 oligo, cherry-picked samples; shares compounds with dFosB act-1; purified delta FosB; normalised: neutral wells 0, positive control 100; activation, % at 24.9 µM; 2,400 tested, under 10 active; AID 588690, 2011;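 active = highest replicate activation at or above 34% and every replicate reaching that threshold; inconclusive = meets only one of the two criteria; inactive = meets neither criterion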;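 note: higher polarization means more probe DNA bound by delta FosB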
# The depositor's hits bear a star; ? = inconclusive; · = not tested or not shown; [ ] = dose if it differs, or a comment.
SMILES,Cneo AK release,dFosB act-1,PAX8 reporter,GSIS activator,CDK5 p35 inh,Env fusion inh,dFosB act-2
Cc1ccc(C(=O)Nc2c(N)nc(SCC(=O)Nc3cc(C)on3)[nH]c2=O)cc1,-1,26*,6,-11,0,·,-7
CCCOc1ccc(-c2c(C(=O)N/N=C/c3ccccc3)nnn2-c2nonc2N)cc1,·,30*,-2,21,1,-10,-1
Cc1ccc(Nc2nc(Nc3ccc(C)cc3)nc(SC3=NCCS3)n2)cc1,·,26*,·,·,5,·,5
Cc1ccccc1NC(=O)CSc1nc(N)c(C#N)c(-c2cccs2)c1C#N,1,61*,·,-34,-4,·,3
C[C@@H]1CCCCO[C@H](CN(C)Cc2ccc(C(F)(F)F)cc2)[C@@H](C)CN([C@H](C)CO)C(=O)c2cc(NC(=O)Nc3ccc(F)cc3)ccc2O1,-5,·,-1,-8,·,0[16.7 µM],·
CCOC(=O)c1cnc2c(cnn2C)c1NCc1ccc(OC)cc1,-15,29*,0,14,1,-2,4
O=C(CN1CCOCC1)N[C@@H]1CC[C@H](CCNC(=O)C2CCCC2)O[C@H]1CO,46,·,-12,-1,·,-9[16.7 µM],·
COC(=O)[C@]12C[C@H](CC(=O)N3CCN(C(=O)c4ccco4)CC3)C(=O)N(CCC3=CCCCC3)C1=C[C@H](COCc1ccccc1)O[C@@H]2C,·,·,9,·,·,10,·
Cc1ccc(CSCc2ccc(C(=O)NCCCN3CCOCC3)o2)cc1,0,-12,-9,-3,-4,9,·
COCC(=O)Nc1ccc2c(c1)C(=O)N(C)C[C@H](OC)[C@H](C)CN(C(=O)Cc1cccnc1)[C@@H](C)CO2,-1,·,·,0,·,9[16.7 µM],·
Cc1ccc(S(=O)(=O)NCC[C@H]2CC[C@@H](NC(=O)c3ccccn3)[C@H](CO)O2)cc1,-3,·,16,-6,·,-9[16.7 µM],·
CC(C(=O)c1ccc(-c2ccccc2)cc1)[n+]1cccc(C(N)=O)c1 (stereo not given),0,-8,12,2,-1,-7,·
COc1cc(/C=N/n2c(-c3n[nH]c4c3CCC4)n[nH]c2=S)ccc1O,·,3,20,37,4,4,·
O=C(c1cc(-c2ccc(Cl)c(Cl)c2)on1)N1CCOCC1,4,50*,-106,6,2,-52,0
CC(=O)Nc1ccc(NC(=O)c2ccc(NC(=O)c3ccccc3)cc2)cc1,-1,27*,-5,-3,-1,1,4
CCC(=O)NC(=S)Nc1ccc(NC(=O)COc2ccc(Cl)c(C)c2)cc1,·,-13,12,·,-1,-12,·
Cn1nc(C(=O)Nc2ccc(Br)cc2)cc1C(=O)Nc1ccc(Br)cc1,7,40*,15,6,1,-350,5
COc1ccccc1-c1cccc(-c2nc(C(=O)N3CCOCC3)cc3c2[C@H](CCO)N([S@@](=O)C(C)(C)C)C3)c1,-8,·,1,-6,·,22[16.7 µM],·
COc1ccc(C(=O)Nc2nc(CC(=O)NCCc3ccccc3)cs2)cc1,·,-10,-76,-34,0,8,·
COC(=O)C[C@H]1C=C[C@H](NS(=O)(=O)c2ccccc2F)[C@H](CO)O1,3,·,-1,15,·,-10[16.7 µM],·
CCN(CC)CCCNC(=O)c1ccc2c3n(nc2c1)-c1ccc(Cl)cc1CO3,-1,34*,-113,-8,2,-44,-3
CS(=O)(=O)c1ccc2nc(NC(=O)c3cc(-c4ccccc4)nn3-c3ccccc3)sc2c1,0,29*,-3,-19,-3,-15,7
CCOc1ccc(/C=N/N2C(=O)C(CC(=O)Nc3ccc(F)cc3F)SC2=NC)cc1OC (stereo not given),-1,26*,-5,-11,-2,-3,0
O=C1C=CC(=O)c2c(O)c(N3CCN(CCO)CC3)c(Cl)c(O)c21,·,-6,-10,-35,6,-158,·
Cc1ccc(-c2cc(-c3ccc(F)cc3)nc(N)c2C#N)o1,1,-26,·,·,0,·,·
SMILES,Cneo AK release,dFosB act-1,PAX8 reporter,GSIS activator,CDK5 p35 inh,Env fusion inh,dFosB act-2
Clc1ccc2[nH]c3c(NCCCN4CCOCC4)ncnc3c2c1,-1,22*,·,·,-3,·,0
O=C(COC(=O)/C=C/c1ccco1)NCc1ccccc1,·,-1,-7,-1,-1,0,·
COC(=O)C[C@@H]1C=C[C@H](NC(=O)c2cnccn2)[C@@H](CO)O1,·,·,-9,16,·,-7,·
O=C(Nc1nnc(-c2cccs2)s1)c1cccc(F)c1,-3,36*,-70,2,-2,-15,-5
C[C@H]1CCCCO[C@H](CN(C)Cc2ccncc2)[C@@H](C)CN([C@@H](C)CO)C(=O)c2cc(NC(=O)Nc3ccc4c(c3)OCO4)ccc2O1,0,·,-23,-23,·,-39[16.7 µM],·
O=C(Nc1ccccc1)N1CCc2c([nH]c3ccccc23)C1C(F)(F)F (stereo not given),1,-10,14,-53,0,3,·
O=c1[nH]c(-c2ccc(F)cc2)nc2c1sc(=S)n2-c1ccccc1,0,24*,-3,-6,1,11,3
COC(=O)Cn1c(O)c(N=NC(=O)CNC(=O)c2ccc3c(c2)OCCO3)c2ccccc21,2,-16,10,-10,-5,-1,·
CC(C)(C)NC(=O)C(c1ccncc1)N(Cc1cccs1)C(=O)c1csnn1 (stereo not given),1,-1,6,-2,1,7,·
O=C(NNC(=O)c1ccc(Cl)s1)c1csc(N2CCOCC2)n1,·,21*,-4,3,1,-20,-2
Cc1noc(C(=O)Nc2ccc(F)c(Cl)c2)c1Cl,-16,24*,-24,-6,1,-15,4
COCCn1c(N)c(N(Cc2ccccc2)C(=O)c2ccc(-c3ccc(Cl)cc3)o2)c(=O)[nH]c1=O,0,23*,11,5,0,-7,1
COCCCNC(=O)CCc1c(C)nc2c(c(C)nn2-c2ccccc2)c1C,2,-2,15,2,0,4,·
Cc1cc(C)c(NC(=O)CSCc2nc3sc(C)c(C)c3c(=O)[nH]2)c(Cl)c1,0,32*,6,9,1,·,1
O=C(COc1ccc(F)cc1)Nc1cc(Cl)ccc1-n1cncn1,2,26*,10,7,0,-27,6
